{"source": "ChEMBL document CHEMBL1165977", "about": "“Novel analogues of Istaroxime, a potent inhibitor of Na(+),K(+)-ATPase: Synthesis, structure-activity relationship and 3D-quantitative structure-activity relationship of derivatives at position 6 on the androstane scaffold” (Bioorg Med Chem, 2010)", "data": [{"assay": "Inhibition of dog kidney Na+K+-ATPase assessed as hydrolysis of [32P]ATP", "set-up": "species or system Canis lupus familiaris", "outline": "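Dog kidney Na+,K+-ATPase, isolated and purified by the Jørgensen method. Enzyme activity was read as % hydrolysis of 32P-ATP with versus without test compound. IC50 was obtained by nonlinear least-squares curve fitting, as the mean of two or three experiments.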", "units": {"IC50": "nM"}, "values": [{"smiles": "C=C1C[C@@H]2[C@H](CC[C@]3(C)C(=O)CC[C@@H]23)[C@@]2(C)CC/C(=N\\O[C@@H]3CCNC3)C[C@H]12", "IC50": 46}, {"smiles": "CNCCCO/N=C1\\CC[C@@]2(C)[C@H](C1)[C@@H](C(N)=O)C[C@@H]1[C@@H]2CC[C@]2(C)C(=O)CC[C@@H]12", "IC50": 1900}, {"smiles": "CNCCCO/N=C1\\CC[C@@]2(C)[C@H](C1)[C@@H](COC)C[C@@H]1[C@@H]2CC[C@]2(C)C(=O)CC[C@@H]12", "IC50": 2000}, {"smiles": "C[C@]12CC/C(=N\\OCCN)C[C@@H]1C1(CC1)C[C@@H]1[C@@H]2CC[C@]2(C)C(=O)CC[C@@H]12", "IC50": 850}, {"smiles": "C[C@]12CC/C(=N\\OCCN)C[C@@H]1[C@H](CO)C[C@@H]1[C@@H]2CC[C@]2(C)C(=O)CC[C@@H]12", "IC50": 1600}, {"smiles": "C[C@@H]1C[C@@H]2[C@H](CC[C@]3(C)C(=O)CC[C@@H]23)[C@@]2(C)CC/C(=N\\OCCN)C[C@H]12", "IC50": 6000}, {"smiles": "C/C=C1\\C[C@@H]2[C@H](CC[C@]3(C)C(=O)CC[C@@H]23)[C@@]2(C)CC/C(=N\\OCCN)C[C@H]12", "IC50": 1100}, {"smiles": "COC(=O)[C@H]1C[C@@H]2[C@H](CC[C@]3(C)C(=O)CC[C@@H]23)[C@@]2(C)CC/C(=N\\OCCN)C[C@H]12", "IC50": 410}, {"smiles": "C#C[C@H]1C[C@@H]2[C@H](CC[C@]3(C)C(=O)CC[C@@H]23)[C@@]2(C)CC/C(=N\\OCCCNC)C[C@H]12", "IC50": 1200}, {"smiles": "C=C[C@H]1C[C@@H]2[C@H](CC[C@]3(C)C(=O)CC[C@@H]23)[C@@]2(C)CC/C(=N\\OCCN)C[C@H]12", "IC50": 530}, {"smiles": "COC[C@H]1C[C@@H]2[C@H](CC[C@]3(C)C(=O)CC[C@@H]23)[C@@]2(C)CC/C(=N\\OCCN)C[C@H]12", "IC50": 500}, {"smiles": "C[C@]12CC/C(=N\\OCCN)C[C@@H]1[C@H](O[N+](=O)[O-])C[C@@H]1[C@@H]2CC[C@]2(C)C(=O)CC[C@@H]12", "IC50": 2900}, {"smiles": "CNCCCO/N=C1\\CC[C@@]2(C)[C@H](C1)C1(CC1)C[C@@H]1[C@@H]2CC[C@]2(C)C(=O)CC[C@@H]12", "IC50": 1300}, {"smiles": "CO[C@@H]1C[C@@H]2[C@H](CC[C@]3(C)C(=O)CC[C@@H]23)[C@@]2(C)CC/C(=N\\OCCN)C[C@H]12", "IC50": 1500}, {"smiles": "COC[C@@H]1C[C@@H]2[C@H](CC[C@]3(C)C(=O)CC[C@@H]23)[C@@]2(C)CC/C(=N\\OCCN)C[C@H]12", "IC50": 3000}, {"smiles": "C[C@H]1C[C@@H]2[C@H](CC[C@]3(C)C(=O)CC[C@@H]23)[C@@]2(C)CC/C(=N\\O[C@@H]3CCNC3)C[C@H]12", "IC50": 340}, {"smiles": "C[C@]12CC/C(=N\\OCCN)C[C@@H]1/C(=C/C#N)C[C@@H]1[C@@H]2CC[C@]2(C)C(=O)CC[C@@H]12", "IC50": 1700}, {"smiles": "C[C@]12CC/C(=N\\OCCN)C[C@@H]1[C@@H](C#N)C[C@@H]1[C@@H]2CC[C@]2(C)C(=O)CC[C@@H]12", "IC50": 1100}, {"smiles": "CO/N=C1\\C[C@@H]2[C@H](CC[C@]3(C)C(=O)CC[C@@H]23)[C@@]2(C)CC/C(=N\\O[C@@H]3CCNC3)C[C@H]12", "IC50": 18}, {"smiles": "C[C@]12CC/C(=N\\OCCN)C[C@@H]1C(=C(F)F)C[C@@H]1[C@@H]2CC[C@]2(C)C(=O)CC[C@@H]12", "IC50": 190}, {"smiles": "C[C@]12CC/C(=N\\OCCN)C[C@@H]1[C@@H](C(=O)O)C[C@@H]1[C@@H]2CC[C@]2(C)C(=O)CC[C@@H]12", "IC50": 16000}, {"smiles": "C[C@]12CC/C(=N\\O[C@@H]3CCNC3)C[C@@H]1[C@@H](CO)C[C@@H]1[C@@H]2CC[C@]2(C)C(=O)CC[C@@H]12", "IC50": 26}, {"smiles": "C[C@]12CC/C(=N\\OCCN)C[C@@H]1[C@@]1(CO1)C[C@@H]1[C@@H]2CC[C@]2(C)C(=O)CC[C@@H]12", "IC50": 910}, {"smiles": "C=C1C[C@@H]2[C@H](CC[C@]3(C)C(=O)CC[C@@H]23)[C@@]2(C)CC/C(=N\\OCCCNC)C[C@H]12", "IC50": 570}, {"smiles": "C[C@]12CC/C(=N\\OCCN)C[C@@H]1[C@@H](O)C[C@@H]1[C@@H]2CC[C@]2(C)C(=O)CC[C@@H]12", "IC50": 520}, {"smiles": "C[C@]12CC/C(=N\\OCCN)C[C@@H]1/C(=C/CO)C[C@@H]1[C@@H]2CC[C@]2(C)C(=O)CC[C@@H]12", "IC50": 770}, {"smiles": "C=CCO/N=C1\\C[C@@H]2[C@H](CC[C@]3(C)C(=O)CC[C@@H]23)[C@@]2(C)CC/C(=N\\OCCN)C[C@H]12", "IC50": 43000}, {"smiles": "CNCCCO/N=C1\\CC[C@@]2(C)[C@H](C1)/C(=N/OC)C[C@@H]1[C@@H]2CC[C@]2(C)C(=O)CC[C@@H]12", "IC50": 330}, {"smiles": "C[C@]12CC/C(=N\\O[C@@H]3CCNC3)C[C@@H]1[C@@H](O[N+](=O)[O-])C[C@@H]1[C@@H]2CC[C@]2(C)C(=O)CC[C@@H]12", "IC50": 380}, {"smiles": "CNCCCO/N=C1\\CC[C@@]2(C)[C@H](C1)C(=O)C[C@@H]1[C@@H]2CC[C@]2(C)C(=O)CC[C@@H]12", "IC50": 250}, {"smiles": "CCO/N=C1\\C[C@@H]2[C@H](CC[C@]3(C)C(=O)CC[C@@H]23)[C@@]2(C)CC/C(=N\\OCCN)C[C@H]12", "IC50": 1700}, {"smiles": "C[C@]12CC/C(=N\\OCCN)C[C@@H]1[C@@H](C(N)=O)C[C@@H]1[C@@H]2CC[C@]2(C)C(=O)CC[C@@H]12", "IC50": 630}, {"smiles": "COC(=O)/C=C1\\C[C@@H]2[C@H](CC[C@]3(C)C(=O)CC[C@@H]23)[C@@]2(C)CC/C(=N\\OCCN)C[C@H]12", "IC50": 64000}, {"smiles": "C[C@]12CC/C(=N\\O[C@@H]3CCNC3)C[C@@H]1C(=O)C[C@@H]1[C@@H]2CC[C@]2(C)C(=O)CC[C@@H]12", "IC50": 26}, {"smiles": "CC(=O)N[C@H]1C[C@@H]2[C@H](CC[C@]3(C)C(=O)CC[C@@H]23)[C@@]2(C)CC/C(=N\\OCCN)C[C@H]12", "IC50": 45000}, {"smiles": "C[C@]12CC/C(=N\\OCCN)C[C@@H]1[C@]1(CO1)C[C@@H]1[C@@H]2CC[C@]2(C)C(=O)CC[C@@H]12", "IC50": 870}, {"smiles": "CNCCCO/N=C1\\CC[C@@]2(C)[C@H](C1)[C@@H](C(=O)OC)C[C@@H]1[C@@H]2CC[C@]2(C)C(=O)CC[C@@H]12", "IC50": 4000}, {"smiles": "C[C@]12CC/C(=N\\OCCN)C[C@@H]1[C@H](O)C[C@@H]1[C@@H]2CC[C@]2(C)C(=O)CC[C@@H]12", "IC50": 2100}, {"smiles": "CCO[C@H]1C[C@@H]2[C@H](CC[C@]3(C)C(=O)CC[C@@H]23)[C@@]2(C)CC/C(=N\\OCCN)C[C@H]12", "IC50": 3100}, {"smiles": "C[C@]12CC/C(=N\\O[C@@H]3CCNC3)C[C@@H]1C1(CC1)C[C@@H]1[C@@H]2CC[C@]2(C)C(=O)CC[C@@H]12", "IC50": 220}, {"smiles": "C=C1C[C@@H]2[C@H](CC[C@]3(C)C(=O)CC[C@@H]23)[C@@]2(C)CC/C(=N\\OCCN)C[C@H]12", "IC50": 42}]}]}
